ChEMBL document CHEMBL1157864, “Synthesis of some novel 2-substituted-5-[isopropylthiazole] clubbed 1,2,4-triazole and 1,3,4-oxadiazoles as potential antimicrobial and antitubercular agents” (Eur J Med Chem, 2010)
Converted amounts (≈) assume the structure as drawn.

Experiments:
[1] = tested on: Mycobacterium tuberculosis; assay: Antimycobacterial activity against Mycobacterium tuberculosis H37Rv after 21 days by broth dilution assay; type: functional; conditions: 504 h
Method in brief: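 Middlebrook 7H9 broth with 10% albumin-dextrose-catalase and 0.2% glycerol; frozen culture thawed, diluted to 10⁵ cfu/mL and used as inoculum. Compounds taken up in DMSO and diluted twice in broth, 1.3% DMSO final. Incubated at 37 °C. Growth judged by eye against drug-free and inoculum-free controls and isoniazid. MIC is the lowest concentration inhibiting ≥99% of the starting population.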

Klebsiella pneumoniae = assay: Antimicrobial activity against Klebsiella pneumoniae ATCC 10031 after 24 hrs by broth microdilution assay; type: functional; conditions: ATCC 10031, 24 h
Method in brief: (§1)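 Broth dilution MIC. Stock is 10 mg compound in 1 mL DMSO, serially diluted in Mueller–Hinton broth for bacteria or Sabouraud liquid medium for yeasts and mould. Tubes are inoculated at 10⁵ cfu/mL and incubated at 37 °C for 24 h. Controls are medium alone and medium with DMSO at matching dilutions. MIC is the lowest concentration giving complete growth inhibition.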

Escherichia coli = assay: Antimicrobial activity against Escherichia coli ATCC 10536 after 24 hrs by broth microdilution assay; type: functional; conditions: ATCC 10536, 24 h; method in brief: as §1
Saccharomyces cerevisiae = assay: Antimicrobial activity against Saccharomyces cerevisiae ATCC 9763 after 24 hrs by broth microdilution assay; type: functional; conditions: ATCC 9763, 24 h; method in brief: as §1
Candida tropicalis = assay: Antimicrobial activity against Candida tropicalis ATCC 1369 after 24 hrs by broth microdilution assay; type: functional; conditions: ATCC 1369, 24 h; method in brief: as §1
Enterococcus faecalis = assay: Antimicrobial activity against Streptococcus faecalis ATCC 14506 after 24 hrs by broth microdilution assay; type: functional; conditions: ATCC 14506, 24 h; method in brief: as §1
Pseudomonas aeruginosa = assay: Antimicrobial activity against Pseudomonas aeruginosa ATCC 10145 after 24 hrs by broth microdilution assay; type: functional; conditions: ATCC 10145, 24 h; method in brief: as §1
Aspergillus niger = assay: Antimicrobial activity against Aspergillus niger ATCC 6275 after 24 hrs by broth microdilution assay; type: functional; conditions: ATCC 6275, 24 h; method in brief: as §1
Staphylococcus aureus = assay: Antimicrobial activity against Staphylococcus aureus ATCC 11632 after 24 hrs by broth microdilution assay; type: functional; conditions: ATCC 11632, 24 h; method in brief: as §1
Bacillus subtilis = assay: Antimicrobial activity against Bacillus subtilis ATCC 60511 after 24 hrs by broth microdilution assay; type: functional; conditions: ATCC 60511, 24 h; method in brief: as §1
A549 = assay: Cytotoxicity against human A549 cells at 250 uM; type: cell-based; conditions: a549, 250 µM
Method in brief: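 A549 lung adenocarcinoma cells are grown with fetal bovine serum. Compounds are taken from 10 mM DMSO stocks stored at −20 °C and diluted in culture medium, with treatments at 50–250 µM. Viability is read by MTT assay against untreated cells and a DMSO vehicle control.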

CC(C)c1csc(-c2nnc(-c3ccc([N+](=O)[O-])cc3)o2)n1
MIC [1]: 62.5 µg/mL (≈ 198 µM)
MIC (Klebsiella pneumoniae): 62.5 µg/mL (≈ 198 µM)
MIC (Escherichia coli): 125 µg/mL (≈ 395 µM)
MIC (Saccharomyces cerevisiae): 16 µg/mL (≈ 50.6 µM)
MIC (Candida tropicalis): 16 µg/mL (≈ 50.6 µM)
MIC (Enterococcus faecalis): 31.2 µg/mL (≈ 98.8 µM)
MIC (Pseudomonas aeruginosa): 31.2 µg/mL (≈ 98.8 µM)
MIC (Aspergillus niger): 31.2 µg/mL (≈ 98.8 µM)
MIC (Staphylococcus aureus): 16 µg/mL (≈ 50.6 µM)
MIC (Bacillus subtilis): 31.2 µg/mL (≈ 98.8 µM)
Activity (A549): 50%

CC(=O)N1N=C(c2nc(C(C)C)cs2)OC1(C)C
MIC [1]: 125 µg/mL (≈ 468 µM)
MIC (Klebsiella pneumoniae): 125 µg/mL (≈ 468 µM)
MIC (Escherichia coli): 125 µg/mL (≈ 468 µM)
MIC (Saccharomyces cerevisiae): 62.5 µg/mL (≈ 234 µM)
MIC (Candida tropicalis): 62.5 µg/mL (≈ 234 µM)
MIC (Enterococcus faecalis): 125 µg/mL (≈ 468 µM)
MIC (Pseudomonas aeruginosa): 125 µg/mL (≈ 468 µM)
MIC (Aspergillus niger): 62.5 µg/mL (≈ 234 µM)
MIC (Staphylococcus aureus): 62.5 µg/mL (≈ 234 µM)
MIC (Bacillus subtilis): 125 µg/mL (≈ 468 µM)

CC(=O)N1N=C(c2nc(C(C)C)cs2)OC1(C)c1ccccc1 (centres undefined)
MIC [1]: 62.5 µg/mL (≈ 190 µM)
MIC (Klebsiella pneumoniae): 62.5 µg/mL (≈ 190 µM)
MIC (Escherichia coli): 62.5 µg/mL (≈ 190 µM)
MIC (Saccharomyces cerevisiae): 125 µg/mL (≈ 379 µM)
MIC (Candida tropicalis): 31.2 µg/mL (≈ 94.9 µM)
MIC (Enterococcus faecalis): 31.2 µg/mL (≈ 94.9 µM)
MIC (Pseudomonas aeruginosa): 31.2 µg/mL (≈ 94.9 µM)
MIC (Aspergillus niger): 62.5 µg/mL (≈ 190 µM)
MIC (Staphylococcus aureus): 31.2 µg/mL (≈ 94.9 µM)
MIC (Bacillus subtilis): 62.5 µg/mL (≈ 190 µM)

CC(=O)N1N=C(c2nc(C(C)C)cs2)OC1(C)c1ccc(Cl)cc1 (centres undefined)
MIC [1]: 16 µg/mL (≈ 44 µM)
MIC (Klebsiella pneumoniae): 8 µg/mL (≈ 22 µM)
MIC (Escherichia coli): 8 µg/mL (≈ 22 µM)
MIC (Saccharomyces cerevisiae): 62.5 µg/mL (≈ 172 µM)
MIC (Candida tropicalis): 31.2 µg/mL (≈ 85.9 µM)
MIC (Enterococcus faecalis): 62.5 µg/mL (≈ 172 µM)
MIC (Pseudomonas aeruginosa): 8 µg/mL (≈ 22 µM)
MIC (Aspergillus niger): 62.5 µg/mL (≈ 172 µM)
MIC (Staphylococcus aureus): 16 µg/mL (≈ 44 µM)
MIC (Bacillus subtilis): 31.2 µg/mL (≈ 85.9 µM)
Activity (A549): Toxic

Cc1ccc(/C=N/n2c(S)nnc2-c2nc(C(C)C)cs2)cc1
MIC [1]: 32.5 µg/mL (≈ 94.6 µM)
MIC (Klebsiella pneumoniae): 125 µg/mL (≈ 364 µM)
MIC (Escherichia coli): 125 µg/mL (≈ 364 µM)
MIC (Saccharomyces cerevisiae): 31.2 µg/mL (≈ 91 µM)
MIC (Candida tropicalis): 31.2 µg/mL (≈ 91 µM)
MIC (Enterococcus faecalis): 125 µg/mL (≈ 364 µM)
MIC (Pseudomonas aeruginosa): 31.2 µg/mL (≈ 91 µM)
MIC (Aspergillus niger): 16 µg/mL (≈ 46.6 µM)
MIC (Staphylococcus aureus): 31.2 µg/mL (≈ 91 µM)
MIC (Bacillus subtilis): 31.2 µg/mL (≈ 91 µM)
Activity (A549): 50%

CC(C)c1csc(-c2nnc(S)n2/N=C/c2ccccc2Cl)n1
MIC [1]: 4 µg/mL (≈ 11 µM)
MIC (Klebsiella pneumoniae): 8 µg/mL (≈ 22 µM)
MIC (Escherichia coli): 62.5 µg/mL (≈ 172 µM)
MIC (Saccharomyces cerevisiae): 31.2 µg/mL (≈ 85.9 µM)
MIC (Candida tropicalis): 31.2 µg/mL (≈ 85.9 µM)
MIC (Enterococcus faecalis): 8 µg/mL (≈ 22 µM)
MIC (Pseudomonas aeruginosa): 16 µg/mL (≈ 44 µM)
MIC (Aspergillus niger): 16 µg/mL (≈ 44 µM)
MIC (Staphylococcus aureus): 31.2 µg/mL (≈ 85.9 µM)
MIC (Bacillus subtilis): 4 µg/mL (≈ 11 µM)
Activity (A549): 50%
